Test results: ChEMBL document CHEMBL2390901, “Synthesis and biological evaluation of N-(4-hydroxy-3-mercaptonaphthalen-1-yl)amides as inhibitors of angiogenesis and tumor growth” (Eur J Med Chem, 2013)
pIC50: −log10 of the molar value. The source made the active and inactive calls. The calls are words filed in the database; no cut-off is given here.

Assays:
[1] = biological target: ALK tyrosine kinase receptor (Homo sapiens) (UniProt Q9UM73); experiment: Inhibition of ALK (unknown origin) at 10 uM after 30 mins by fluorescence assay
Sequence of ALK tyrosine kinase receptor (Homo sapiens) (Q9UM73 19-1620 limits assumed): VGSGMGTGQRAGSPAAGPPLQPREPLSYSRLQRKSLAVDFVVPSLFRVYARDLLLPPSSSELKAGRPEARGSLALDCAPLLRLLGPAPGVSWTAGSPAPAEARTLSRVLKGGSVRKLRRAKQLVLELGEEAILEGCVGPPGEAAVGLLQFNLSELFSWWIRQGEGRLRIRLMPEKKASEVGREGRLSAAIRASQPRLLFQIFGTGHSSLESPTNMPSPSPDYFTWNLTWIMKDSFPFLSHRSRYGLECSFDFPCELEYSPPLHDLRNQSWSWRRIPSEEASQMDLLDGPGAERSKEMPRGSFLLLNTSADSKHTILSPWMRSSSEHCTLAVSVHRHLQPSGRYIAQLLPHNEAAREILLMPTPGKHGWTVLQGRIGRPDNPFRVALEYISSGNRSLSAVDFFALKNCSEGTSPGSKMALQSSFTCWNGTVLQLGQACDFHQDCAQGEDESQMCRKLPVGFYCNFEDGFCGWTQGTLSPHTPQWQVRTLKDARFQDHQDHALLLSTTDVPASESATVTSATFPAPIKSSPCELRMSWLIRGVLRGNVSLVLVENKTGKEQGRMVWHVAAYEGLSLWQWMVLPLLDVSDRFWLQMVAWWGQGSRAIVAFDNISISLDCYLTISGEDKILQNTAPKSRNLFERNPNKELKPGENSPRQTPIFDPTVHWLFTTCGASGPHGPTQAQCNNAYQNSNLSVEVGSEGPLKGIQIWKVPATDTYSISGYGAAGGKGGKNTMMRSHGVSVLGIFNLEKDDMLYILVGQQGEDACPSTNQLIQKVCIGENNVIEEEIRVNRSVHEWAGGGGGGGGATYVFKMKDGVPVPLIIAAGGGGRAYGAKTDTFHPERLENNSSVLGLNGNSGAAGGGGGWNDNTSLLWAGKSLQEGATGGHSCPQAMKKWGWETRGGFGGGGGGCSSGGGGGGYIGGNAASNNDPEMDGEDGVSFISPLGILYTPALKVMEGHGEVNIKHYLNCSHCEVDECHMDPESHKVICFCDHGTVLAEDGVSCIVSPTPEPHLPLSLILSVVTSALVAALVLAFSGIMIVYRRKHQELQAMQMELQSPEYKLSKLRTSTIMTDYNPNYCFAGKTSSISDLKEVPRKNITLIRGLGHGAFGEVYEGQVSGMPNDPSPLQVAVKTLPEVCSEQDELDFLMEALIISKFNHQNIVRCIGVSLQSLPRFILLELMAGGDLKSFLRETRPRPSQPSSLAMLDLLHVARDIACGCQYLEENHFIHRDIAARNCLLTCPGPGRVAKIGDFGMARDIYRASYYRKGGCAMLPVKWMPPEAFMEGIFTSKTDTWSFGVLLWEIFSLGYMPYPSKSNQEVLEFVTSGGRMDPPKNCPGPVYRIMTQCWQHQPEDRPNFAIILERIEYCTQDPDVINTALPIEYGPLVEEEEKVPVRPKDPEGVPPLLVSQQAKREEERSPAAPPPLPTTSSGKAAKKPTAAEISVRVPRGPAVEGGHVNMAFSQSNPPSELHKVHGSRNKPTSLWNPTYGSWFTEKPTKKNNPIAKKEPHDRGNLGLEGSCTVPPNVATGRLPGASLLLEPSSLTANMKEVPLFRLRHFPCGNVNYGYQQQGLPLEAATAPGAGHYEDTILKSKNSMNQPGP
In short: (§1)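 Single 10 μM test. Enzyme preincubated with compound in Hepes/Tris pH 7.4, EGTA/Tris, MgCl2, DTT, 0.008 % Tween 20. Substrate peptide and ATP added; 30 min at room temperature. Stopped with EDTA; europium-labelled anti-phospho PT66 antibody added, TR-FRET read after 60 min. Percent inhibition versus control enzyme activity; no-enzyme basal control; duplicate.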

[2] = biological target: RAC-alpha serine/threonine-protein kinase (Homo sapiens) (UniProt P31749); experiment: Inhibition of AKT1 (unknown origin) at 10 uM after 30 mins by fluorescence assay; in short: as §1
Sequence of RAC-alpha serine/threonine-protein kinase (Homo sapiens) (P31749 whole entry): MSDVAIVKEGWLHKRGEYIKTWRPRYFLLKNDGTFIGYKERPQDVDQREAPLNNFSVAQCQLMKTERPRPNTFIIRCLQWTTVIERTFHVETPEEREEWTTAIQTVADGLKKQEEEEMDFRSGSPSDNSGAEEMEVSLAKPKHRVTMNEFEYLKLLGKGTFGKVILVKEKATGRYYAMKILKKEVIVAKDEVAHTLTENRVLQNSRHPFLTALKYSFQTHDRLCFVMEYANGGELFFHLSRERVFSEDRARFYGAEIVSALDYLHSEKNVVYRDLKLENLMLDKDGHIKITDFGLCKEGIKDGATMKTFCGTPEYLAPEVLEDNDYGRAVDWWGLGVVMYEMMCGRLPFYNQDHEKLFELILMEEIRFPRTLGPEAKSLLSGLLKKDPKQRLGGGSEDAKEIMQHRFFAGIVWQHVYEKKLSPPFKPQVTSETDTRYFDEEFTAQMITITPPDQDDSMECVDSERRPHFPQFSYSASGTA

Aorta [3] = experiment: Antiangiogenic activity in Sprague-Dawley rat aortic rings assessed as inhibition of microvessel outgrowth at 50 uM after 6 days by matrigel assay; type: functional; details: for inhibition at 50 µM: 144 h
In short: (§2)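 Aortas from 8–10-week-old male Sprague Dawley rats cleaned of fibroadipose tissue, cut into 1-mm rings, embedded between two Matrigel layers. Compound or vehicle (0.5 % DMSO) added every other day for 6 days; imaged day 7 (×200). Sprouting area quantified as pixels versus vehicle; mean ± SD, three independent experiments.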

HUVEC [4] = experiment: Antiangiogenic activity in HUVEC assessed as inhibition of tube formation at 50 uM after 6 hrs by matrigel assay; type: functional; details: Homo sapiens
In short: (§3)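 HUVECs seeded at 40,000 cells/well on Matrigel (gelled 30 min, 37 °C) in M199 with 5 % FBS plus compound or vehicle (0.5 % DMSO); 6 h at 37 °C, 5 % CO2. Tubes photographed by phase-contrast (×200); tube area measured as pixels and compared with vehicle. Mean ± SD of three independent experiments.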

PC-3 = experiment: Antiproliferative activity against human PC3 cells after 48 hrs by MTT assay; type: functional, cell-based; details: PC-3, 48 h
In short: (§4)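 Cells kept in RPMI 1640 with 10 % FBS at 37 °C, 5 % CO2. Seeded 5,000/well, allowed 4 h, then exposed to serial dilutions for 48 h. MTT added for the last 4 h; formazan dissolved in DMSO, absorbance at 570 nm.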

HCT-116 = experiment: Antiproliferative activity against human HCT116 cells after 48 hrs by MTT assay; type: functional, cell-based; details: HCT-116, 48 h; in short: as §4
MDA-MB-231 = experiment: Antiproliferative activity against human MDA-MB-231 cells after 48 hrs by MTT assay; type: functional, cell-based; details: MDA-MB-231, 48 h; in short: as §4
[5] = biological target: Platelet-derived growth factor receptor beta (Homo sapiens) (UniProt P09619); experiment: Inhibition of PDGFR-beta (unknown origin) at 10 uM after 30 mins by fluorescence assay
Sequence of Platelet-derived growth factor receptor beta (Homo sapiens) (P09619 whole entry): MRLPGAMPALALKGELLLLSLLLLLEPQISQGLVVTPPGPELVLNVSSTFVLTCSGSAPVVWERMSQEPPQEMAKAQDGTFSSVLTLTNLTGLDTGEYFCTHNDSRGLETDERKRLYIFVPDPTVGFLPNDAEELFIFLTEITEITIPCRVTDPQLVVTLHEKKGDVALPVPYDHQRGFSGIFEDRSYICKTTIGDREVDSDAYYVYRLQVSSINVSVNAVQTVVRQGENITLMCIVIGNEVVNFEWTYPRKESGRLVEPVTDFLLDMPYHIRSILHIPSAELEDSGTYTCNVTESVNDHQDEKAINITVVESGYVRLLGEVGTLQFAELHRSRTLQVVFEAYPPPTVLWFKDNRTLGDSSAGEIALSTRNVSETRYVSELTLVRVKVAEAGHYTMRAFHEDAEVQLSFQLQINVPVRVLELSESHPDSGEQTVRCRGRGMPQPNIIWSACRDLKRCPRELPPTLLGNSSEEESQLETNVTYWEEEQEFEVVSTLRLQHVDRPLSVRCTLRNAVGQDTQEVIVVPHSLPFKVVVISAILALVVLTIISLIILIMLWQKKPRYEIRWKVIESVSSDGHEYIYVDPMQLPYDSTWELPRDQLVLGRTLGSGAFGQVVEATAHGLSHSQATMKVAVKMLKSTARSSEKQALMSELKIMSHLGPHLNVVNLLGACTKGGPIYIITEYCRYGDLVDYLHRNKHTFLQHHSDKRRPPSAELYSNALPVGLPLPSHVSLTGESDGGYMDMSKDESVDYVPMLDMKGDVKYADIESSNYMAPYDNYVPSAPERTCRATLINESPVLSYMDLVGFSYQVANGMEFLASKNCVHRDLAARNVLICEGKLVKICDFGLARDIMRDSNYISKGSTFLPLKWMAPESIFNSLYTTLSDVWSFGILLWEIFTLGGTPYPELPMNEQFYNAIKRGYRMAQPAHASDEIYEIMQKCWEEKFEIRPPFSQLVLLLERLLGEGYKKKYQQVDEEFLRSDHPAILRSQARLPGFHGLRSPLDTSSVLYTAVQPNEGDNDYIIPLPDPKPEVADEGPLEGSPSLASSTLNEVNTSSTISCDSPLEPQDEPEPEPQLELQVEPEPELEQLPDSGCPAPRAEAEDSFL

[6] = biological target: Vascular endothelial growth factor receptor 2 (Homo sapiens) (UniProt P35968); experiment: Inhibition of VEGFR2 (unknown origin) at 10 uM after 30 mins by fluorescence assay
Sequence of Vascular endothelial growth factor receptor 2 (Homo sapiens) (P35968 whole entry): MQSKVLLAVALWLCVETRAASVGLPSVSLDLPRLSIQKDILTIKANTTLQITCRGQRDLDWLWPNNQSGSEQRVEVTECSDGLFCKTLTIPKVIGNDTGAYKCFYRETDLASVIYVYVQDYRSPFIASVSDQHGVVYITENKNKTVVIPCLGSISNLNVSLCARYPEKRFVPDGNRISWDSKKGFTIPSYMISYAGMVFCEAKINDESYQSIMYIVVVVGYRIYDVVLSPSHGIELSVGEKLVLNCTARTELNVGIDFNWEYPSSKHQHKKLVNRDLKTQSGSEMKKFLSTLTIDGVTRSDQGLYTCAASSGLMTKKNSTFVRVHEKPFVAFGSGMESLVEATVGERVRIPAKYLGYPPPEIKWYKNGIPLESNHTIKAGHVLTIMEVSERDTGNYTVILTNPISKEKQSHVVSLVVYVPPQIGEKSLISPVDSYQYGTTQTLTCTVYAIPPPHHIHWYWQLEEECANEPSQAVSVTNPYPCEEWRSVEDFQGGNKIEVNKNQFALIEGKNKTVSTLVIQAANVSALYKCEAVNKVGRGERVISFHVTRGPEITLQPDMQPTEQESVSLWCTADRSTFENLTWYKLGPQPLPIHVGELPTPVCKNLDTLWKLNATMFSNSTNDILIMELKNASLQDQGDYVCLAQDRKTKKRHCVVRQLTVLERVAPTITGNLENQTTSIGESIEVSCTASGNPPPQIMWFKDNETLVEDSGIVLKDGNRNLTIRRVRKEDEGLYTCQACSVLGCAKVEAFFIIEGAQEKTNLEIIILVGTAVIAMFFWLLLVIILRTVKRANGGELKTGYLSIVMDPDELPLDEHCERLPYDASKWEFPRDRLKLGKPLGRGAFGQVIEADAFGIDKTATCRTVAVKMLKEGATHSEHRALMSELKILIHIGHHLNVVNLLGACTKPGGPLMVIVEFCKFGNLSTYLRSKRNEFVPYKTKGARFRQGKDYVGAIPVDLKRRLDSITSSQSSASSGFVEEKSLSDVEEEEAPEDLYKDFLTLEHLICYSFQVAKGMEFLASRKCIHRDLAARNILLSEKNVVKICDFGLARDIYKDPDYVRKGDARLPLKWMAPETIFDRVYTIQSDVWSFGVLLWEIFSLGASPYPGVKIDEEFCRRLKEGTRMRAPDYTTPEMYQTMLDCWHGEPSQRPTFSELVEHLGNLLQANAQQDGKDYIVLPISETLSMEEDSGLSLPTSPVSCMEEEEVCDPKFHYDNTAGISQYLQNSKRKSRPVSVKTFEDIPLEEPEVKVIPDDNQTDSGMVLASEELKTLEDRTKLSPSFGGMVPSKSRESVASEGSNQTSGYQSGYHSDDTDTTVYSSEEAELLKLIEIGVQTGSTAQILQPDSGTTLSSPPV

Aorta [7] = experiment: Antiangiogenic activity in Sprague-Dawley rat aortic rings assessed as inhibition of microvessel outgrowth at 1 uM after 6 days by matrigel assay; type: functional; details: 144 h; in short: as §2
Aorta [8] = experiment: Antiangiogenic activity in Sprague-Dawley rat aortic rings assessed as reduction of microvessel outgrowth after 6 days by matrigel assay; type: functional, tissue-based; in short: as §2
HUVEC [9] = experiment: Antiangiogenic activity in HUVEC assessed as inhibition of tube formation at 10 uM after 6 hrs by matrigel assay; type: functional; details: Homo sapiens; in short: as §3
A549 = experiment: Antiproliferative activity against human A549 cells after 48 hrs by MTT assay; type: functional, cell-based; details: A549, 48 h; in short: as §4
K562 = experiment: Antiproliferative activity against human K562 cells after 48 hrs by MTT assay; type: functional, cell-based; details: K562, 48 h; in short: as §4
HUVEC [10] = experiment: Antiproliferative activity against human HUVEC cells after 48 hrs by MTT assay; type: functional, cell-based; in short: as §4
MCF7 = experiment: Antiproliferative activity against human MCF7 cells after 48 hrs by MTT assay; type: functional, cell-based; details: MCF7, 48 h; in short: as §4
Aorta [11] = experiment: Antiangiogenic activity in Sprague-Dawley rat aortic rings assessed as inhibition of microvessel outgrowth at 10 uM after 6 days by matrigel assay; type: functional; details: 144 h; in short: as §2

Compound	inhibition [1]	inhibition [2] [%]	pIC50 (PC-3)	pIC50 (HCT-116)	pIC50 (MDA-MB-231)	inhibition [5] [%]	inhibition [6] [%]	pIC50 (A549)	pIC50 (K562)	pIC50 (MCF7)	inhibition (Aorta [3])	inhibition at 50 µM (HUVEC [4]) [%]	inhibition at 1 µM (Aorta [7]) [%]	Activity (Aorta [8])	inhibition at 50 µM (Aorta [3]) [%]	inhibition at 10 µM (HUVEC [9]) [%]	pIC50 (HUVEC [10])	inhibition at 10 µM (Aorta [11]) [%]	inhibition (HUVEC [9])
O=C(Nc1cc(Sc2ncn[nH]2)c(O)c2ccccc12)c1ccccc1[N+](=O)[O-]	56.8%	85.8	4.28	4.99	4.67	37.9	65.2	4.39	4.97	5.55		> 80	91	Dose-dependent effect	95	83	5.27		
O=C(Nc1cc(Sc2ncn[nH]2)c(O)c2ccccc12)c1ccc2ccccc2c1	inactive	41.6	< 4.00	< 4.00	4.35						Active								
Cc1nnc(Sc2cc(NC(=O)c3ccc(Cl)cc3)c3ccccc3c2O)s1	9.25%	8.48	4.31	< 4.00	< 4.00							> 80	18	Dose-dependent effect	91	81		23	
O=C(Nc1cc(Sc2ncnc3nc[nH]c23)c(O)c2ccccc12)c1ccc([N+](=O)[O-])cc1			< 4.00	< 4.00	< 4.00						Active								
O=C(Nc1cc(Sc2ncnc3nc[nH]c23)c(O)c2ccccc12)c1ccccc1[N+](=O)[O-]	inactive	50.7	< 4.00	4.50	4.27			< 4.00	4.43	< 4.00		> 80	> 70	Dose-dependent effect	96				
O=C(Nc1cc(Sc2ncn[nH]2)c(O)c2ccccc12)c1cccc([N+](=O)[O-])c1	inactive	29.3	4.57	4.15	4.32						Active								
O=C(Nc1cc(Sc2nncs2)c(O)c2ccccc12)c1ccc(Cl)cc1	4.2%	7.5	< 4.00	< 4.00	< 4.00						Active	> 80							
CN[C@@H]1C[C@H]2O[C@@](C)([C@@H]1OC)n1c3ccccc3c3c4c(c5c6ccccc6n2c5c31)C(=O)NC4	97.9%																		
CNC(=O)c1cc(Oc2ccc(NC(=O)Nc3ccc(Cl)c(C(F)(F)F)c3)cc2)ccn1 [SORAFENIB]			4.62	5.09	4.84			4.90	4.86	5.13							5.19		
Cn1nnnc1Sc1cc(NC(=O)c2ccc(Cl)cc2)c2ccccc2c1O	inactive	13.1	< 4.00	< 4.00	< 4.00						Active								
O=C(Nc1cc(Sc2ncnc3nc[nH]c23)c(O)c2ccccc12)c1ccc(Cl)cc1	inactive	21.7	4.18	< 4.00	4.64			4.42	4.77	4.84			> 70	Dose-dependent effect	92		5.12		

More lines, main results first:

inhibition [1]	inhibition [2] [%]	pIC50 (PC-3)	pIC50 (HCT-116)	pIC50 (MDA-MB-231)	inhibition [5] [%]	inhibition [6] [%]	pIC50 (A549)	pIC50 (K562)	pIC50 (MCF7)	Compound	inhibition (Aorta [3])	inhibition at 50 µM (HUVEC [4]) [%]	inhibition at 1 µM (Aorta [7]) [%]	Activity (Aorta [8])	inhibition at 50 µM (Aorta [3]) [%]	inhibition at 10 µM (HUVEC [9]) [%]	pIC50 (HUVEC [10])	inhibition at 10 µM (Aorta [11]) [%]	inhibition (HUVEC [9])
inactive	46	4.07	< 4.00	< 4.00						O=C(Nc1cc(Sc2ncn[nH]2)c(O)c2ccccc12)c1cccc(Cl)c1	Active	> 80							
inactive	26.1	< 4.00	< 4.00	< 4.00						O=C(/C=C/c1ccccc1)Nc1cc(Sc2ncn[nH]2)c(O)c2ccccc12	Active	> 80							
inactive	40.6	< 4.00	< 4.00	< 4.00						O=C(/C=C/c1ccc([N+](=O)[O-])cc1)Nc1cc(Sc2ncn[nH]2)c(O)c2ccccc12	Active								
inactive	50.1	5.26	4.36	4.59			4.38	4.73	< 4.00	O=C(Nc1cc(Sc2ncn[nH]2)c(O)c2ccccc12)c1ccc(Cl)cc1	inactive	65					< 4.00		Active
inactive	20.2	4.23	< 4.00	< 4.00						Cc1cccc(C(=O)Nc2cc(Sc3ncn[nH]3)c(O)c3ccccc23)c1	Active								
3.37%	37.3	4.27	< 4.00	< 4.00						O=C(Nc1cc(Sc2ncn[nH]2)c(O)c2ccccc12)c1ccc([N+](=O)[O-])cc1	Active	> 80							
inactive	19.4	4.38	< 4.00	< 4.00						COc1cccc(C(=O)Nc2cc(Sc3ncn[nH]3)c(O)c3ccccc23)c1	Active								
inactive	30.8	< 4.00	< 4.00	< 4.00						COc1ccc(C(=O)Nc2cc(Sc3ncn[nH]3)c(O)c3ccccc23)cc1	Active								
14.9%	31.6	< 4.00	< 4.00	4.28						COc1ccc(/C=C/C(=O)Nc2cc(Sc3ncn[nH]3)c(O)c3ccccc23)cc1OC	Active								
0.7%	31.8	< 4.00	< 4.00	< 4.00						O=C(/C=C/c1ccc(Cl)cc1)Nc1cc(Sc2ncn[nH]2)c(O)c2ccccc12	Active								
